In data set [1] the test system is Rattus norvegicus. The data set is described as follows: Compound was tested for inhibiting prolactin release at the 0.0456 mg/kg dose levels. Format: functional. The method, boiled down: (§1)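 Adult male Wistar rats (250–300 g) were caged singly with food and water ad libitum. Each rat got reserpine pretreatment, 2.5 mg/rat ip (2.5 mg/mL), 18 h before the drug. Drugs were dissolved in distilled water at 1 mL/kg ip; saline controls were run. Serum (100 µL, duplicate) was assayed by NIADDK prolactin RIA, expressed as ng RP3/mL. Results were given as % inhibition versus controls, mean ± standard error, 5–10 rats/group.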

Data set [2] deals with Rattus norvegicus. The data set is described as follows: Compound was tested for inhibiting prolactin release at the 0.456 mg/kg dose levels. Format: functional. Put shortly:
as §1

Data set [3] deals with Rattus norvegicus. The data set is described as follows: Compound was tested for inhibiting prolactin release at the 4.56 mg/kg dose levels 1 hr after ip administration. Format: functional. The settings on record: route intraperitoneal. Put shortly:
(§2)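 Time course in reserpine-pretreated male Wistar rats (250–300 g), given reserpine 2.5 mg/rat ip 18 h before dosing. The drug was given ip in distilled water (1 mL/kg), and rats were killed 1, 3 or 6 h later, with saline controls at each time. Serum prolactin was measured by duplicate NIADDK RIA (ng RP3/mL) and reported as % inhibition versus controls, mean ± standard error, 6–10 rats/group.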

The subject of data set [4] is Rattus norvegicus. Description: Compound was tested for inhibiting prolactin release at the 4.56 mg/kg dose levels 3h after ip administration. To be noted: route intraperitoneal. Format: functional. Put shortly: as §2
Data set [5] concerns Rattus norvegicus. The data set is described as follows: Compound was tested for inhibiting prolactin release at the 4.56 mg/kg dose levels 6 hr after ip administration. Format: functional. The settings on record: route intraperitoneal. Put shortly: as §2
Data set [6] is described as follows: Compound was evaluated for its acute toxicity in rat. The class given is organism-based. The settings on record: in vivo. Put shortly:
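Male Wistar rats (200–250 g), 50 per substance, given single ip doses at five dose levels with 10 rats per dose. Deaths were followed for up to 14 days. LD50 was estimated by the Weil method, with 95% confidence limits.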

The subject of data set [7] is Rattus norvegicus. Description: Dopaminergic activity, ability to lower serum prolactin levels 1 hr after intraperitoneal administration of compound (4.56 mg/kg). Format: functional, organism-based. Put shortly: as §2
Data set [8] concerns Rattus norvegicus. Description: Compound at the 4.56 mg/kg dose levels was evaluated for its ability to lower serum prolactin levels 3h after intraperitoneal administration. The class given is functional, organism-based. More on the design: dose 4.56 mg/kg. Put shortly:
as §2

In data set [9] the test system is Rattus norvegicus. The data set is described as follows: Dopaminergic activity, ability to lower serum prolactin levels after intraperitoneal administration of compound (0.0456 mg/k). The class given is functional, organism-based. Put shortly: as §1
The test system of data set [10] is Rattus norvegicus. Description: Dopaminergic activity, ability to lower serum prolactin levels after intraperitoneal administration of compound (0.456 mg/kg). Format: functional, organism-based. Put shortly: as §1
For data set [11], the system named is Rattus norvegicus. The data set is described as follows: Compound at the 4.56 mg/kg dose levels was evaluated for its ability to lower serum prolactin levels 6 hr after intraperitoneal administration. The class given is functional, organism-based. More on the design: dose 4.56 mg/kg. Put shortly:
as §2

Data set [12] concerns Rattus norvegicus. Description: Dopaminergic activity, ability to lower serum prolactin levels after intraperitoneal administration of compound (11.2 mg/kg) in rats. The class given is functional, organism-based. Put shortly:
as §1

Data set [13] has as its system Rattus norvegicus. Description: Dopaminergic activity, ability to lower serum prolactin levels after intraperitoneal administration of compound (34.7 mg/kg). Format: functional, organism-based. The method, boiled down: as §1
In data set [14] the test system is Rattus norvegicus. The data set is described as follows: Compound was tested for inhibiting prolactin release at the 50.0 mg/kg dose levels. Format: functional. Put shortly:
as §1

Data set [15] relates to Rattus norvegicus. Description: Dopaminergic activity, ability to lower serum prolactin levels after intraperitoneal administration of compound (50.0 mg/kg). The class given is functional, organism-based. The method, boiled down: as §1
Data set [16] relates to Rattus norvegicus. The data set is described as follows: Compound was tested for inhibiting prolactin release at 0.833 mg/kg dose levels. Format: functional. Put shortly:
as §1

Data set [17] relates to Rattus norvegicus. Description: Compound was tested for inhibiting prolactin release at the 4.165 mg/kg dose levels. The class given is functional. Put shortly: as §1
In data set [18] the test system is Rattus norvegicus. The data set is described as follows: Compound was tested for inhibiting prolactin release at the 8.33 mg/kg dose levels. The class given is functional. Put shortly: as §1
In data set [19] the test system is Rattus norvegicus. Description: Dopaminergic activity, ability to lower serum prolactin levels after intraperitoneal administration of compound (4.165 mg/kg). Format: functional, organism-based. The method, boiled down:
as §1

Data set [20] concerns Rattus norvegicus. The data set is described as follows: Dopaminergic activity, ability to lower serum prolactin levels after intraperitoneal administration of compound (8.33 mg/kg). Format: functional, organism-based. The method, boiled down:
as §1

In data set [21] the test system is Rattus norvegicus. The data set is described as follows: Dopaminergic activity, ability to lower serum prolactin levels after intraperitoneal administration of compound (0.833 mg/kg). Format: functional, organism-based. Put shortly: as §1
Data set [22] relates to Rattus norvegicus. Description: Compound was tested for inhibiting prolactin release at the 103.3 mg/kg dose levels. Format: functional. Put shortly: as §1
Data set [23] relates to Rattus norvegicus. Description: Dopaminergic activity, ability to lower serum prolactin levels after intraperitoneal administration of compound (103.3 mg/kg). The class given is functional, organism-based. The method, boiled down:
as §1

Data set [24] deals with Rattus norvegicus. Description: Dopaminergic activity, ability to lower serum prolactin levels after intraperitoneal administration of compound (0.001 mg/kg) in rats. Format: functional, organism-based. The method, boiled down: as §1
Data set [25] relates to Rattus norvegicus. The data set is described as follows: Dopaminergic activity, ability to lower serum prolactin levels after intraperitoneal administration of compound (0.01 mg/kg) in rats. The class given is functional, organism-based. The method, boiled down:
as §1

Data set [26] relates to Rattus norvegicus. Description: Dopaminergic activity, ability to lower serum prolactin levels after intraperitoneal administration of compound (0.1 mg/kg) in rats. Format: functional, organism-based. Put shortly:
as §1

For data set [27], the system named is Rattus norvegicus. Description: Compound was tested for the percent prolactin inhibiting activity at the 0.001 mg/kg dose levels. Format: functional. Put shortly: (§3)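 Adult male Wistar rats (250-300 g), individually caged, food and water ad libitum, pretreated ip with reserpine 2.5 mg/rat 18 h before dosing to keep prolactin high. Single ip dose in distilled water (1 mL per kg); controls received isotonic saline. Serum prolactin measured by radioimmunoassay in duplicate, 100 μL serum, as ng rat prolactin RP3/mL; % inhibition versus saline controls.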

Data set [28] deals with Rattus norvegicus. The data set is described as follows: Compound was tested for the percent prolactin inhibiting activity at the 0.01 mg/kg dose levels. The class given is functional. The method, boiled down:
as §3

The test system of data set [29] is Rattus norvegicus. Description: Compound was tested for the percent prolactin inhibiting activity at the 0.1 mg/kg dose levels. Format: functional. Put shortly: as §3

In general, inhibition in vivo refers to how much of the control response was suppressed. Read a low inhibition in vivo as little suppression. As a reminder, the LD50 is the dose expected to kill half of the subjects tested. A higher LD50 goes with a less toxic substance.

`CCCN1CCC[C@@H]2c3cccnc3CC[C@H]21`: the inhibition in vivo at 0.0456 mg/kg with Rattus norvegicus [1] is 27.5%. This molecule showed an inhibition in vivo at 0.456 mg/kg in the data set on Rattus norvegicus [2] of 47.3%. The inhibition in vivo at 4.56 mg/kg worked out at 85% in the data set on Rattus norvegicus [3], 70% in the data set on Rattus norvegicus [4] and 41.8% in the data set with Rattus norvegicus [5]. Further, the LD50 in [6] is 183 mg/kg. For the same molecule, the Level in the data set on Rattus norvegicus [7] was 2.5 ng/mL; with Rattus norvegicus [8], 4.6 ng/mL; in the data set with Rattus norvegicus [9], 12.1 ng/mL; in the data set on Rattus norvegicus [10] it was 8.8 ng/mL; in the data set with Rattus norvegicus [11], 9.6 ng/mL.
In the case of `Cc1cn2cccc3c2c1C[C@@H]1[C@@H]3CCCN1C`, the LD50 in [6] was 45 mg/kg. This molecule yielded a Level in the data set with Rattus norvegicus [12] of 18.9 ng/mL.
In data set [6], `CCCN1CCC[C@H]2c3cccnc3CC[C@H]21` gave a 50% lethal dose (LD50) of 139 mg/kg. This molecule also gave a Level in the data set on Rattus norvegicus [13] of 19.3 ng/mL.
Consider `CN1CCC[C@H]2c3cccnc3CC[C@H]21`, for which, in the data set on Rattus norvegicus [14], the inhibition in vivo at 50 mg/kg is 14.3%. The molecule also came in with a 50% lethal dose (LD50) in [6] of 200 mg/kg. In the data set with Rattus norvegicus [15], the Level came to 14.3 ng/mL.
In the data set with Rattus norvegicus [16], `CCN1CCC[C@@H]2c3cccn4cc(C)c(c34)C[C@H]21` displayed an inhibition in vivo at 0.833 mg/kg of 34.7%. In the data set with Rattus norvegicus [17], this molecule returned an inhibition in vivo at 4.165 mg/kg of 71.3%. The molecule further showed an inhibition in vivo at 8.33 mg/kg with Rattus norvegicus [18] of 80.2%. Further, the LD50 in [6] was 228 mg/kg. For the same molecule, the Level in the data set with Rattus norvegicus [19] is 4.7 ng/mL; with Rattus norvegicus [20], 3.3 ng/mL; in the data set on Rattus norvegicus [21], 10.9 ng/mL.
With `CCCN1CCC[C@@H]2c3cccn4cc(C)c(c34)C[C@H]21`, the inhibition in vivo at 103.3 mg/kg with Rattus norvegicus [22] was 38.9%. The molecule further returned an LD50 in data set [6] of 413 mg/kg. For the same molecule, in the data set on Rattus norvegicus [23], the Level was 10.2 ng/mL.
As for `CC(C)C[C@H]1C(=O)N2CCC[C@H]2[C@]2(O)O[C@](NC(=O)[C@@H]3C=C4c5cccc6[nH]c(Br)c(c56)C[C@H]4N(C)C3)(C(C)C)C(=O)N12` [BROMOCRIPTINE], the figures for the Level with Rattus norvegicus [24], in the data set on Rattus norvegicus [25] and with Rattus norvegicus [26] were 12.7 ng/mL, 6.6 ng/mL and 1.6 ng/mL, respectively. In the data set on Rattus norvegicus [27], this molecule yielded an inhibition in vivo at 0.001 mg/kg of 23.9%. In addition, testing at 0.01 mg/kg in the data set on Rattus norvegicus [28] gave an inhibition in vivo of 60.4%. This molecule also registered an inhibition in vivo at 0.1 mg/kg with Rattus norvegicus [29] of 90.4%.

For the origin of these results see ChEMBL document CHEMBL1123278, “Synthesis and dopaminergic activity of trans-6-methyl-7a,8,9,10,11,11a-hexahydro-7H-pyrrolo[3,2,1-gh]- 4,7-phenanthroline and trans-1,2,3,4,4a,5,6,10b-octahydro-4,7-phenanthroline derivatives” (J Med Chem, 1986).
